Assay results as given in ChEMBL document CHEMBL1140883, “Synthesis and antitumor activity of novel amsacrine analogs: the critical role of the acridine moiety in determining their biological activity” (Bioorg Med Chem, 2009).
Calls of active or inactive are those of the source. The rule behind the calls is not given here.

Assays:
[1] = tested on: MCF7; assay: Cytotoxicity against human MCF7 cells after 72 hrs by MTT assay; format: functional, cell-based; settings: MCF7, 72 h
Summary of the method: (§1)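 Cells kept in log phase at 37 °C, 5% CO2, in RPMI-1640 with 10% foetal calf serum. Seeded at 3–8 × 10^4 mL^-1 according to growth rate. Treated 72 h with increasing drug concentrations, final solvent 0.5%. MTT read-out as absorbance at 540 nm, expressed as % of untreated control. IC50 taken from dose–survival curves.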

[2] = tested on: HL-60; assay: Cytotoxicity against human HL60 cells after 72 hrs by MTT assay; format: functional, cell-based; settings: HL-60, 72 h; summary of the method: as §1
[3] = tested on: 2008; assay: Cytotoxicity against human 2008 cells after 72 hrs by MTT assay; format: functional, cell-based; settings: Homo sapiens, 2008, 72 h; summary of the method: as §1
[4] = tested on: A549; assay: Cytotoxicity against human A549 cells after 72 hrs by MTT assay; format: functional, cell-based; settings: A549, 72 h
Summary of the method: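 A549 cells kept in log phase at 37 °C, 5% CO2, in F-12 Ham's with 15% foetal calf serum, penicillin 50 units mL^-1 and streptomycin. Seeded at 3–8 × 10^4 mL^-1, then treated 72 h with increasing concentrations, final solvent 0.5%. MTT absorbance at 540 nm as % of untreated control. IC50 taken from dose–survival curves.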

[5] = tested on: A-431; assay: Cytotoxicity against human A431 cells after 72 hrs by MTT assay; format: functional, cell-based; settings: A-431, 72 h; summary of the method: as §1
[6] = tested on: Salmonidae; assay: Binding affinity to salmon testes DNA assessed as negative dichroic signal by linear dichroism experiment
Summary of the method: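 Flow linear dichroism on salmon testes DNA at 1.5 × 10^-3 M in ETN buffer (10 mM Tris, 10 mM NaCl, 1 mM EDTA, pH 7). DNA orientation by shear gradient at 500–700 rpm. Spectra recorded at 25 °C at [drug]/[DNA] ratios of 0, 0.02, 0.04 and 0.08, each spectrum accumulated four times. DNA concentration from ε260 6600 M^-1 cm^-1.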

With `CS(=O)(=O)Nc1ccc(Nc2c3ccccc3nc3oc(=O)ccc23)cc1` the IC50 [1] was over 100 µM, the IC50 [2] was 92.1 µM and the IC50 [3] was over 100 µM. It also gave an IC50 [4] of over 100 µM and an IC50 [5] of 94.1 µM.

For `COc1cc(NS(C)(=O)=O)ccc1Nc1c2ccccc2nc2ccccc12` [AMSACRINE], the IC50 [1] was 5.13 µM, the Activity [6] was “Active” and the IC50 [2] was 1.15 µM. It also gave an IC50 [3] of 4.31 µM, an IC50 [4] of 3.52 µM and an IC50 [5] of 5.89 µM.

Work on `COc1ccc2nc3oc(=O)ccc3c(Nc3ccc(NS(C)(=O)=O)cc3OC)c2c1` yielded an IC50 [1] of over 100 µM, an IC50 [2] of 95.2 µM and an IC50 [3] of over 100 µM. For the same molecule, the IC50 [4] was over 100 µM and the IC50 [5] was 85.7 µM.

`COc1ccc2nc3oc(=O)ccc3c(Cl)c2c1` was tested, and the IC50 [1] was over 100 µM, the IC50 [2] was over 100 µM and the IC50 [3] was over 100 µM. The IC50 [4] was over 100 µM and the IC50 [5] was 97 µM.

With `COc1cccc2c(Nc3ccc(NS(C)(=O)=O)cc3)c3ccc(=O)oc3nc12` the IC50 [1] was over 100 µM, the IC50 [2] was over 100 µM and the IC50 [3] was over 100 µM. It also gave an IC50 [4] of over 100 µM and an IC50 [5] of over 100 µM.

For `COc1cccc2c(Cl)c3ccc(=O)oc3nc12`, the IC50 [1] was 54.1 µM, the IC50 [2] was 37.1 µM and the IC50 [3] was 60.6 µM. It also gave an IC50 [4] of 75.4 µM and an IC50 [5] of 55.3 µM.

`COc1ccc2c(Cl)c3ccc(=O)oc3nc2c1` was tested, and the IC50 [1] was 50.1 µM, the IC50 [2] was 60.3 µM and the IC50 [3] was over 100 µM. The IC50 [4] was 53.4 µM and the IC50 [5] was over 100 µM.

`COc1cc(NS(C)(=O)=O)ccc1Nc1c2ccc(=O)oc2nc2c(OC)cccc12` showed an IC50 [1] of over 100 µM, an IC50 [2] of over 100 µM and an IC50 [3] of over 100 µM. It also gave an IC50 [4] of 81.5 µM and an IC50 [5] of over 100 µM.

For `COc1cc(NS(C)(=O)=O)ccc1Nc1c2ccccc2nc2oc(=O)ccc12`, the IC50 [1] was over 100 µM, the IC50 [2] was over 100 µM and the IC50 [3] was over 100 µM. For the same molecule, the IC50 [4] was over 100 µM and the IC50 [5] was over 100 µM.

In the case of `COc1ccc2nc3oc(=O)ccc3c(Nc3ccc(NS(C)(=O)=O)cc3)c2c1`, the IC50 [1] is reported as 60.6 µM, the IC50 [2] is reported as 47.3 µM and the IC50 [3] is reported as 68.2 µM. For the same molecule, the IC50 [4] was over 100 µM and the IC50 [5] was 55.6 µM.

Molecule `COc1ccc2c(Nc3ccc(NS(C)(=O)=O)cc3)c3ccc(=O)oc3nc2c1` has an IC50 [1] of over 100 µM, an IC50 [2] of over 100 µM and an IC50 [3] of over 100 µM. It also gave an IC50 [4] of over 100 µM and an IC50 [5] of 92.7 µM.

Work on `O=c1ccc2c(Cl)c3ccccc3nc2o1` yielded an IC50 [1] of over 100 µM, an IC50 [2] of 39.5 µM and an IC50 [3] of 52.6 µM. It also gave an IC50 [4] of 62.9 µM and an IC50 [5] of 54.3 µM.
